Molecules are shown by their SMILES.

Data set [1] deals with MT4. In words: 50% inhibition of MT-4 cell proliferation. It counts as functional. The note with it: Homo sapiens, read-out: CD50 (the source's name). The procedure, abridged: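 MT-4 cells in RPMI-1640 with 10% FBS, cultured 3 days with compound at 0.001-200 µg/mL, triplicate per dose. Cell concentration and viability measured by trypan blue dye exclusion, and CD50 calculated.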

Data set [2] has as its system MT4. As to the kind of experiment: 50% inhibition of HIV replication in MT-4 cells. As to conditions: Homo sapiens, read-out: ID50 (the source's name). It counts as functional. A digest of the protocol:
(§1)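 HIV-1-infected MT-4 cells (MOI 0.2-0.5; cells at 2 × 10^6 cells/mL, viability >90%) in RPMI-1640 with 10% FBS, L-glutamine, gentamycin and lincomycin. Cultured 3 days with compound at 0.001-100 µg/mL, triplicate per dose. Replication measured as p24 antigen by immunoassay.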

In data set [3] the test system is MT4. In words: Ratio of CD50 to ID50 was determined. The format is functional, Homo sapiens.
Data set [4] in a line: Half life for hydrolysis of compound in phosphate buffer of pH 7.2 at 20 degree C. It counts as ADME.
Data set [5] deals with MT4. In words: 90% inhibition of HIV replication in MT-4 cells. The format is functional, Homo sapiens. A digest of the protocol: as §1
Data set [6] is described as follows: Half life for the hydrolysis of compound in human blood serum. The format is ADME, cell-free, Plasma.

Take `CCOC(=O)CP(=O)(OCC1C=CC(n2cc(C)c(=O)[nH]c2=O)O1)OC1CCCCC1` (stereo not drawn): the CC50 in the data set with MT4 [1] amounted to 131 µM. The IC50 in the data set on MT4 [2] is > 10000 nM. In addition, in the data set on MT4 [3], the IS is recorded as <13.
The term half-life denotes how long it takes for the measured level to halve. A low value points to rapid decline. `CCOP(=O)(OCC1OC(n2cc(C)c(=O)[nH]c2=O)CC1N=[N+]=[N-])C(=O)NCCc1ccccc1` (stereo not drawn) showed a half-life in data set [4] of 600 min. In addition, the CC50 in the data set with MT4 [1] came to 177 µM. Also, the IC50 in the data set with MT4 [2] was 9 nM. In addition, the IS in the data set on MT4 [3] amounted to 19711.
Turning to `CCOP(=O)(OCC1C=CC(n2cc(C)c(=O)[nH]c2=O)O1)C(=O)NCCc1ccccc1` (stereo not drawn), the half-life in data set [4] is > 1200 min. Further, in the data set with MT4 [1], the CC50 turned out to be 66.9 µM. For the same compound, in the data set with MT4 [2], the IC50 stood at 43 nM. In the data set with MT4 [3], the IS came out at 1555.
`CCOC(=O)P(=O)(OCC)OCC1OC(n2cc(C)c(=O)[nH]c2=O)CC1N=[N+]=[N-]` (stereo not drawn) gave a half-life in data set [4] of 10 min. Besides, the CC50 with MT4 [1] is 116 µM. In addition, the IC50 with MT4 [2] stood at 7.1 nM. For the same compound, the ID90 in the data set on MT4 [5] turned out to be 0.016 µM. The IS with MT4 [3] came out at 16338.
For the compound `CCOP(=O)(CC(N)=O)OCC1OC(n2cc(C)c(=O)[nH]c2=O)CC1N=[N+]=[N-]` (stereo not drawn), the half-life in data set [4] is > 1200 min. The CC50 in the data set with MT4 [1] is 456 µM. The IC50 with MT4 [2] was 290 nM. This compound came in with an ID90 in the data set with MT4 [5] of 1.68 µM. Further, the IS with MT4 [3] came to 1573.
Regarding `CCOP(=O)(OCC1OC(n2cc(C)c(=O)[nH]c2=O)CC1N=[N+]=[N-])C(=O)NC` (stereo not drawn), the half-life in data set [4] is 360 min. Besides, the CC50 in the data set on MT4 [1] was 113 µM. Further, the IC50 in the data set with MT4 [2] is 0.24 nM. Moreover, the ID90 in the data set with MT4 [5] is 0.0072 µM. Also, the IS with MT4 [3] turned out to be 470416.
On to `CCOP(=O)(OCC1OC(n2cc(C)c(=O)[nH]c2=O)CC1N=[N+]=[N-])C(N)=O` (stereo not drawn), for which the half-life in data set [4] was 150 min; in data set [6], 7 min. The CC50 in the data set on MT4 [1] turned out to be 249 µM. Further, in the data set with MT4 [2], the IC50 came out at 2 nM. Further, the ID90 with MT4 [5] was found to be 0.019 µM. In the data set on MT4 [3], the IS is 124300.
In the case of `CCOC(=O)CP(=O)(OCC1OC(n2cc(C)c(=O)[nH]c2=O)CC1N=[N+]=[N-])OC1CCCCC1` (stereo not drawn), the half-life in data set [4] was > 480 min. Further, the CC50 in the data set with MT4 [1] was determined as 280 µM. Moreover, in the data set with MT4 [2], the IC50 is 400 nM. The same compound had an ID90 with MT4 [5] of 1.4 µM. The IS in the data set with MT4 [3] is on record as 700.
For the compound `CCOP(=O)(CC(N)=O)OCC1C=CC(n2cc(C)c(=O)[nH]c2=O)O1` (stereo not drawn), the half-life in data set [4] and in data set [6] was > 1440 min throughout. In addition, the CC50 in the data set with MT4 [1] was found to be 268 µM. In the data set with MT4 [2], the IC50 stood at 5400 nM. The compound further came in with an ID90 in the data set on MT4 [5] of 18.8 µM. Also, the IS in the data set on MT4 [3] is recorded as 49.6.
For `CCOC(=O)CP(=O)(OCC)OCC1OC(n2cc(C)c(=O)[nH]c2=O)CC1N=[N+]=[N-]` (stereo not drawn), the CC50 in the data set with MT4 [1] was > 224 µM. The IC50 in the data set with MT4 [2] was 230 nM. For the same compound, the IS with MT4 [3] was >974.
Consider `CCOP(=O)(OCC1C=CC(n2cc(C)c(=O)[nH]c2=O)O1)C(N)=O` (stereo not drawn), for which the half-life in data set [4] was 420 min; in data set [6] it was 21 min. Moreover, in the data set with MT4 [1], the CC50 came to 214 µM. Besides, the IC50 in the data set with MT4 [2] was 30 nM. In addition, the ID90 in the data set on MT4 [5] was found to be 7.21 µM. For the same compound, the IS in the data set with MT4 [3] worked out at 7143.
On to `CCOC(=O)CP(=O)(OCC)OCC1C=CC(n2cc(C)c(=O)[nH]c2=O)O1` (stereo not drawn), for which the half-life in data set [4] is > 480 min. The CC50 in the data set with MT4 [1] worked out at 136 µM. Besides, the IC50 with MT4 [2] was > 10000 nM. Also, the IS with MT4 [3] is recorded as <13.
`Cc1cn([C@H]2C=C[C@@H](CO)O2)c(=O)[nH]c1=O` [STAVUDINE]: in the data set on MT4 [2], the IC50 is 240 nM. For the same compound, the ID90 in the data set on MT4 [5] is 23.8 µM. Besides, the IS with MT4 [3] is reported as 1308.
Consider `CCOC(=O)P(=O)(OCC)OCC1C=CC(n2cc(C)c(=O)[nH]c2=O)O1` (stereo not drawn), for which, in data set [4], the half-life was determined as 30 min. Besides, the CC50 with MT4 [1] worked out at 136 µM. Also, in the data set on MT4 [2], the IC50 turned out to be 230 nM. The ID90 in the data set with MT4 [5] is 21.7 µM. For the same compound, the IS with MT4 [3] is recorded as 591.
For `CCOP(=O)(OCC1C=CC(n2cc(C)c(=O)[nH]c2=O)O1)C(=O)NC` (stereo not drawn), in that order: 900 min, 85.7 µM, 13 nM, 0.27 µM and 6592.
For the compound `Cc1cn([C@H]2C[C@H](N=[N+]=[N-])[C@@H](CO)O2)c(=O)[nH]c1=O` [ZIDOVUDINE], the CC50 in the data set with MT4 [1] came to 188 µM. The IC50 in the data set with MT4 [2] is 17 nM. This compound also returned an ID90 in the data set on MT4 [5] of 0.75 µM. Further, the IS in the data set with MT4 [3] came to 11029.

Values taken from ChEMBL document CHEMBL1149185, “Uncharged AZT and D4T derivatives of phosphonoformic and phosphonoacetic acids as anti-HIV pronucleosides” (J Med Chem, 2004).
